Activity, inhibition and Emax data for one compound are collected here from ChEMBL document CHEMBL4038317, “Discovery of a Benzamide Derivative That Protects Pancreatic β-Cells against Endoplasmic Reticulum Stress” (J Med Chem, 2017).

Molecules are shown by their SMILES. The source made the active and inactive calls. The rule behind the calls is not given here.

For series [1], the system named is INS1. Description: Cytotoxicity against rat INS-1 cells assessed as reduction in cell viability up to 10 uM after 3 days by CellTiter-Glo assay. The following applies: ins1, 72 h. In kind it is cell-based. The gist of the method:
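INS-1 cells, 3×10^3 per well, were given compound or DMSO alone (no tunicamycin) for 72 h. Intracellular ATP was read by luminescence and expressed as fold of untreated cells. Triplicate wells, three independent experiments.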

For series [2], the system named is INS1. Description: Effect on ATF4 mRNA level in rat INS-1 cells up to 10 uM after 8 hrs by qRT-PCR analysis. In kind it is ADME, cell-based. Particulars: ins1, 8 h. The method in brief:
(§1)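 INS-1 cells, 4×10^5 per well, were exposed to tunicamycin 0.1 μg/mL with compound or DMSO for 8 h. qRT-PCR for ATF4, CHOP, Bip, GRP94, or spliced XBP1 using splicing-specific primers. Values were normalized to cyclophilin A by ΔΔCt and given as fold over untreated control. Triplicate wells, 3 independent experiments.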

For another series, the species on record is Rattus norvegicus. Description: Inhibition of tunicamycin ER stress-induced IRE1alpha activation in rat INS-1 cells assessed as suppression of tunicamycin-induced increase in XBP1 mRNA levels up to 10 uM after 8 hrs by qRT-PCR analysis. In kind it is cell-based. The gist of the method:
as §1

The subject of series [3] is INS1. The series is described as follows: Protection against tunicamycin ER stress-induced suppression of INS2 mRNA expression in rat INS-1 cells up to 1 uM after 24 hrs by qRT-PCR analysis. In kind it is functional, cell-based. The method in brief:
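INS-1 cells were exposed to tunicamycin 0.1 μg/mL with compound or DMSO for 24 h. INS1, INS2, PDX1 and MafA mRNA were measured by qRT-PCR and normalized to cyclophilin A by the comparative Ct method. Triplicate wells, 3 independent experiments.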

The target of series [4] is T1, Eukaryotic translation initiation factor 2-alpha kinase 3 (Rattus norvegicus) (UniProt Q9Z1Z1).
T1 sequence (whole entry): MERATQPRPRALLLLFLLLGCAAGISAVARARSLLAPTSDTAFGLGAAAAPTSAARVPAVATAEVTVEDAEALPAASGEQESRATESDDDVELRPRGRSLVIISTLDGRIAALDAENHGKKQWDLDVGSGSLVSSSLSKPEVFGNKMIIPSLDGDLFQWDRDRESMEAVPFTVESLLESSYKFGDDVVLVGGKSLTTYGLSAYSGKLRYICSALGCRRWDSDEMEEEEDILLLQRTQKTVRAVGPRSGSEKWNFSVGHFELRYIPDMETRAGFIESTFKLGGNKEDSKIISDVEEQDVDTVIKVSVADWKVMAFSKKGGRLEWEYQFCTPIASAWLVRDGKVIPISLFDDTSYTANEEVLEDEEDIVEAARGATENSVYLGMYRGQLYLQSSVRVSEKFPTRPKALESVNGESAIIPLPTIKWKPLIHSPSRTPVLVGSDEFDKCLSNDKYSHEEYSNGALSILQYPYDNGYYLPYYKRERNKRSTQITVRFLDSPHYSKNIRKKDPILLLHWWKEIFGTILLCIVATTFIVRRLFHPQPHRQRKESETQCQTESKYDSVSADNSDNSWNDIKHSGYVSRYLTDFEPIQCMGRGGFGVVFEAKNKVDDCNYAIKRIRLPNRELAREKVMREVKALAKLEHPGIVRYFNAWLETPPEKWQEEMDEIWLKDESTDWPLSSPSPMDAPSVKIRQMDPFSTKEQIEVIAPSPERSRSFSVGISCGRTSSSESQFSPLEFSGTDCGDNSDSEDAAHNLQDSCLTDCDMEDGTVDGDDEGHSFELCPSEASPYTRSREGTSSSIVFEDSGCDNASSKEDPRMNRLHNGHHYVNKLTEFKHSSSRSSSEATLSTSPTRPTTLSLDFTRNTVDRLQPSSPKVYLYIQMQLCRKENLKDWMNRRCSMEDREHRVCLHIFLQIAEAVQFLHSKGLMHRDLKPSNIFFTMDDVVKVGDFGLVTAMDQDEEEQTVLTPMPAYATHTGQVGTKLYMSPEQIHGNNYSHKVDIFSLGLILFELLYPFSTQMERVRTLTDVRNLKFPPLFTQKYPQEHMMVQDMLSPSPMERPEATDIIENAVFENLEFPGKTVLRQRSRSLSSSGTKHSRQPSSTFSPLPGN
The series is described as follows: Inhibition of PERK activation in rat INS-1 cells assessed as suppression of tunicamycin-induced increase in ATF4 mRNA levels up to 10 uM after 8 hrs by qRT-PCR analysis. It is filed as cell-based. The gist of the method:
as §1

Series [5] concerns INS1. Description: Cytoprotective activity against tunicamycin ER stress-induced apoptosis in rat INS-1 cells assessed as viable cells at 0.1 uM after 48 hrs by phase contrast microscopic analysis. In kind it is functional, cell-based. The method in brief: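 INS-1 cells were exposed to tunicamycin 0.1 μg/mL with compound (0.1 μM) or DMSO for 48 h. Live-cell phase-contrast images were taken at 10×; 3 independent experiments.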

Series [6] has as its system INS1. The series is described as follows: Cytoprotective activity in rat INS-1 cells assessed as protection against tunicamycin-induced ER stress-mediated reduction in cell viability after 3 days by CellTiter-Glo assay relative tunicamycin. The following applies: INS1, 72 h. It is filed as functional. The method in brief:
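INS-1 cells, 3×10^3 per well, were co-treated with tunicamycin 0.1 μg/mL and compound for 72 h. Viability was read as intracellular ATP by luminescence and expressed as fold of no-tunicamycin cells. EC50 and maximum activity were taken as the increase in viability versus tunicamycin alone. Triplicate wells, three independent experiments.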

The target of series [7] is T2, Cyclic AMP-dependent transcription factor ATF-6 alpha (Rattus norvegicus) (UniProt G3V909).
T2 sequence (whole entry): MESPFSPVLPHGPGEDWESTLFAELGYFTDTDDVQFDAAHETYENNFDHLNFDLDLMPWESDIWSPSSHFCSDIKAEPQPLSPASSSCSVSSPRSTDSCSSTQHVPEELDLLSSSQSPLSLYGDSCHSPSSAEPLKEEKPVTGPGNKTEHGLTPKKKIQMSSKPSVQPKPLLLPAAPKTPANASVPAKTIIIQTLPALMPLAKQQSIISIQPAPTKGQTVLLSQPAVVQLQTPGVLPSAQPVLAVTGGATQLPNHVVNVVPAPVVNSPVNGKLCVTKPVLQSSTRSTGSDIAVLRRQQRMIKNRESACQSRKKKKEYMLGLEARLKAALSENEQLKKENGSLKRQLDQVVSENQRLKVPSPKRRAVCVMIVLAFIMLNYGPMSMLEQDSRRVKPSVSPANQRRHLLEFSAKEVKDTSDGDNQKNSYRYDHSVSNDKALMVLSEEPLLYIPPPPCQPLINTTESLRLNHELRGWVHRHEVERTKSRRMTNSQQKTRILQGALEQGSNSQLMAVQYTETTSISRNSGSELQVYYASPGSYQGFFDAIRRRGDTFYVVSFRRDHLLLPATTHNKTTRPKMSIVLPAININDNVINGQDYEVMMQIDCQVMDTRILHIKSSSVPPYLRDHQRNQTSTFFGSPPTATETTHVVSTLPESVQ
Description: Inhibition of tunicamycin ER stress-induced ATF6 activation in rat INS-1 cells assessed as suppression of increase in […] mRNA levels up to 10 uM after 8 hrs by qRT-PCR analysis. In kind it is cell-based. The gist of the method: as §1

Series [8] has as its system INS1. Description: Cytoprotective activity against tunicamycin ER stress-induced apoptosis in rat INS-1 cells assessed as TUNEL positive cells at 0.1 to 1 uM after 24 hrs by TUNEL/DAPI-based microscopic analysis (reference value: 7%). It is filed as functional.

For the compound `O=C(NCc1ccc(C(F)(F)F)cc1)c1cccc(CN2CCCCC2)c1`, the Activity result in the series on INS1 [1] is “Non-Toxic”; in the series with INS1 [2], “Non-Toxic”; in the series on INS1 [8] it was 0.5%. The inhibition entry (in the series listed under Rattus norvegicus; in [4]; in series [7]) was “Active” each time. For the same compound, the result with INS1 [3] and in the series with INS1 [5] was Active. The Emax in the series on INS1 [6] was 97%.
